Series [1] deals with 5-hydroxytryptamine receptor 4 (Homo sapiens, UniProt Q13639). In words: Displacement of [3H]-GR113808 from human 5-HT4 receptor expressed in African green monkey COS7 cell membranes after 30 mins by liquid scintillation counting analysis. On the set-up: species or system COS-7. Summed up:
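Membranes from Cos-7 cells expressing human 5-HT4: cells washed in PBS, pelleted, then resuspended in ice-cold 50 mM HEPES pH 7.4 and spun at 40,000 g for 30 min at 4 °C. Nonspecific binding was set with 10 μM 5-HT. IC50 came from linear regression of the displacement curve.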

Series [2] has as its target 5-hydroxytryptamine receptor 4 (Rattus norvegicus, UniProt Q62758). The series can be described thus: Agonist activity at 5-HT4 receptor in rat esophageal thoracic muscularis mucosae assessed as carbachol-induced contraction. A digest of the protocol:
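The distal 1.2 cm of rat esophagus was equilibrated 60 min in Krebs–Henseleit, washed every 15 min, with isometric force recording. Tissue was precontracted with 3 μM carbachol, then given a cumulative relaxation curve to 5-HT. After a wash and 60 min recovery it was recontracted and a test-compound curve run. Potency is relative to 5-HT in the same preparation.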

The subject of series [3] is Rattus norvegicus. The series can be described thus: Induction of gastric emptying rate in Sprague-Dawley rat at 5 mg/kg, iv administered prior to feeding measured after 30 mins. It is filed as functional, Stomach.
The subject of series [4] is Rattus norvegicus. In words: Induction of gastric emptying rate in Sprague-Dawley rat at 5 mg/kg, iv administered prior to feeding along with cisplatin injection measured after 40 mins. It is filed as functional, Stomach. Summed up:
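Male Sprague-Dawley rats (220–250 g) were fasted 18 h with water available. A 2 mL semisolid meal was given 30 min after drug, together with cisplatin 5 mg/kg i.v. Gastric emptying was determined 40 min later from stomach weights versus 0-time controls: [1 − test/control] × 100.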

Series [5] deals with Rattus norvegicus. In words: Induction of gastric emptying rate in Sprague-Dawley rat at 0.1 mg/kg, po administered prior to feeding measured after 30 mins. It is filed as functional, Stomach. Summed up:
(§1)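 Male Sprague-Dawley rats (220–250 g) were fasted 18 h with free water. A 2 mL semisolid meal was gavaged 50 min after drug, and rats were killed 30 min later. Stomach plus contents were weighed. Gastric emptying (%) = [1 − test stomach weight/0-time control stomach weight] × 100.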

The subject of series [6] is Rattus norvegicus. In words: Induction of gastric emptying rate in Sprague-Dawley rat at 0.5 mg/kg, po administered prior to feeding measured after 30 mins. It counts as functional, Stomach. Summed up:
as §1

Series [7] in a line: Half life in rat at 5 mg/kg, po. It is filed as ADME, organism-based. Conditions: in vivo.
Series [8] is described as follows: Tmax in rat at 5 mg/kg, po. It counts as ADME, organism-based. Conditions: in vivo.
Series [9] is described as follows: Cmax in rat at 5 mg/kg, po. Set-up: dose 5 mg/kg, route oral. Conditions: in vivo. It is filed as ADME, organism-based.
The test system of series [10] is Rattus norvegicus. In words: AUCinfinity in rat at 5 mg/kg, po. Conditions: in vivo. On the set-up: dose 5 mg/kg, time infinity, route oral. It counts as ADME, organism-based.

Sequence of 5-hydroxytryptamine receptor 4 (Homo sapiens, UniProt Q13639) (Q13639 whole entry): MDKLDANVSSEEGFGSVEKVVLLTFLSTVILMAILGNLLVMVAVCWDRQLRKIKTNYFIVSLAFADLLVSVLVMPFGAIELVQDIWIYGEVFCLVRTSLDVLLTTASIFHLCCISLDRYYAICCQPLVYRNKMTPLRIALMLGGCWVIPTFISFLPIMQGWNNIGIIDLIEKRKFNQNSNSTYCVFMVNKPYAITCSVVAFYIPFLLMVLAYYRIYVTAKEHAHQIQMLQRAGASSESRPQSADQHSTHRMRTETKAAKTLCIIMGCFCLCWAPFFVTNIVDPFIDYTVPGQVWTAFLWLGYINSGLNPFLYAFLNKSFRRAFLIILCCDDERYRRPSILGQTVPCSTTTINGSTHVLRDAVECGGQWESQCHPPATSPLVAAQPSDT
Sequence of 5-hydroxytryptamine receptor 4 (Rattus norvegicus, UniProt Q62758) (Q62758 whole entry): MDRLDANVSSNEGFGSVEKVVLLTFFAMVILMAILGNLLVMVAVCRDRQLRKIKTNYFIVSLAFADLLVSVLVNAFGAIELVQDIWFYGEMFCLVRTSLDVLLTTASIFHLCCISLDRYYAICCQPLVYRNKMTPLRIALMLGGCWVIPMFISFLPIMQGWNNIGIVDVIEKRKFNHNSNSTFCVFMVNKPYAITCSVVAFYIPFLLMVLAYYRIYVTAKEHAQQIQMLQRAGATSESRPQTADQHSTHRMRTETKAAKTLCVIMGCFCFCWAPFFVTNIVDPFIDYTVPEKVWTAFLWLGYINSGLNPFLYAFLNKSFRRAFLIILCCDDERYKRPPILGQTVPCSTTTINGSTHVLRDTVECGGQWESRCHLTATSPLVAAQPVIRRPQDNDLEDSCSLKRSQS

On to `COc1cc(N)c(Cl)cc1C(=O)N[C@H]1CCN(CC2CCN(C(=O)C(C)C)CC2)C[C@H]1OC` (racemic), for which, in [1], the IC50 (as a rule, the midpoint of a concentration-inhibition curve) amounted to 134 nM. For the same compound, the EC50 (as a rule, the concentration giving half of the maximal effect) in series [2] is 45.7 nM. Besides, the Activity in the series with Rattus norvegicus [3] is reported as 59.1%; with Rattus norvegicus [4] it was 58.6%; in the series with Rattus norvegicus [5] it was 46.2%; in the series with Rattus norvegicus [6], 46.9%. Also, the half-life (commonly the time in which the quantity being followed falls by half) in series [7] is 58.8 min. Also, in series [8], the Tmax – broadly, the time at which the peak concentration occurs – was 15 min. In addition, the Cmax (as a rule, the peak of the concentration-time curve) in [9] turned out to be 572 ng/mL. Also, in the series on Rattus norvegicus [10], the AUC (as a rule, concentration integrated over time) worked out at 483 ng·h/mL.

The values are drawn from ChEMBL document CHEMBL3758150, “Discovery and SAR of N-(1-((substituted piperidin-4-yl)methyl)-3-methoxypiperidin-4-yl)-2-methoxybenzamide derivatives: 5-Hydroxytryptamine receptor 4 agonist as a potent prokinetic agent” (Eur J Med Chem, 2016).
